What was measured:
Type in all cases: functional
M14 = test: Anticancer activity against human M14 cells after 48 hrs by SRB assay; conditions: M14, 48 h; for CC50: read-out: LC50 (the source's name)
How it was run: (§1)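 NCI five-dose screen. Cells in RPMI 1640 with 5% FBS and 2 mM L-glutamine, seeded at 5000–40,000 cells/well according to doubling time, then pre-incubated 24 h at 37 °C in 5% CO2. Drugs dissolved in DMSO, five concentrations by 10-fold or 1/2-log dilution. Cells fixed with TCA, SRB-stained, A515 read. IC50 solved from [(Ti−Tz)/(C−Tz)]×100 = 50.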

SK-MEL-28 = test: Anticancer activity against human SK-MEL-28 cells after 48 hrs by SRB assay; conditions: SK-MEL-28, 48 h; for CC50: read-out: LC50 (the source's name)
SK-MEL-2 = test: Anticancer activity against human SK-MEL-2 cells after 48 hrs by SRB assay; conditions: SK-MEL-2, 48 h; for CC50: read-out: LC50 (the source's name)
CAKI-1 = test: Anticancer activity against human Caki1 cells after 48 hrs by SRB assay; conditions: CAKI-1, 48 h; for CC50: read-out: LC50 (the source's name); how it was run: as §1
SF-539 = test: Anticancer activity against human SF539 cells after 48 hrs by SRB assay; conditions: SF-539, 48 h; for CC50: read-out: LC50 (the source's name)
SK-MEL-5 = test: Anticancer activity against human SK-MEL-5 cells after 48 hrs by SRB assay; conditions: SK-MEL-5, 48 h; for CC50: read-out: LC50 (the source's name)
NCI-H460 = test: Anticancer activity against human NCI-H460 cells after 48 hrs by SRB assay; conditions: NCI-H460, 48 h
MDA-MB-468 = test: Anticancer activity against human MDA-MB-468 cells after 48 hrs by SRB assay; conditions: MDA-MB-468, 48 h; for CC50: read-out: LC50 (the source's name)
Malme-3M = test: Anticancer activity against human MALME-3M cells after 48 hrs by SRB assay; conditions: for CC50: read-out: LC50 (the source's name); how it was run: as §1
HOP-92 = test: Anticancer activity against human HOP92 cells after 48 hrs by SRB assay; conditions: HOP-92, 48 h; for CC50: read-out: LC50 (the source's name); how it was run: as §1
MDA-MB-435 = test: Anticancer activity against human MDA-MB-435 cells after 48 hrs by SRB assay; conditions: MDA-MB-435, 48 h; for CC50: read-out: LC50 (the source's name); how it was run: as §1
COLO 205 = test: Anticancer activity against human COLO205 cells after 48 hrs by SRB assay; conditions: COLO 205, 48 h; for CC50: read-out: LC50 (the source's name); how it was run: as §1
U-251 = test: Anticancer activity against human U251 cells after 48 hrs by SRB assay; conditions: U-251, 48 h; for CC50: read-out: LC50 (the source's name)
How it was run: (§2)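 NCI-60 five-dose mode: cells in RPMI 1640 with 5% FBS and 2 mM glutamine, plated at 5000–40,000 cells/well, and preincubated 24 h, with time-zero plates TCA-fixed. Drug given at five concentrations (10-fold or ½-log serial dilutions). Cold TCA fixation 60 min at 4 °C, SRB stain, Tris solubilization, A515. IC50 taken where [(Ti−Tz)/(C−Tz)]×100 = 50.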

HCT-15 = test: Anticancer activity against human HCT15 cells after 48 hrs by SRB assay; conditions: HCT-15, 48 h; for CC50: read-out: LC50 (the source's name); how it was run: as §1
UACC-62 = test: Anticancer activity against human UACC62 cells after 48 hrs by SRB assay; conditions: UACC-62, 48 h; for CC50: read-out: LC50 (the source's name); how it was run: as §2
RXF 393 = test: Anticancer activity against human RXF393 cells after 48 hrs by SRB assay; conditions: RXF 393, 48 h; for CC50: read-out: LC50 (the source's name)
NCI-H522 = test: Anticancer activity against human NCI-H522 cells after 48 hrs by SRB assay; conditions: NCI-H522, 48 h; for CC50: read-out: LC50 (the source's name)
OVCAR-5 = test: Anticancer activity against human OVCAR5 cells after 48 hrs by SRB assay; conditions: OVCAR-5, 48 h; for CC50: read-out: LC50 (the source's name)
HOP-62 = test: Anticancer activity against human HOP62 cells after 48 hrs by SRB assay; conditions: HOP-62, 48 h; how it was run: as §1
K562 = test: Anticancer activity against human K562 cells after 48 hrs by SRB assay; conditions: K562, 48 h; for CC50: read-out: LC50 (the source's name); how it was run: as §1
MCF7 = test: Anticancer activity against human MCF7 cells after 48 hrs by SRB assay; conditions: MCF7, 48 h; for CC50: read-out: LC50 (the source's name); how it was run: as §1
SF-268 = test: Anticancer activity against human SF268 cells after 48 hrs by SRB assay; conditions: SF-268, 48 h; for CC50: read-out: LC50 (the source's name)
MDA-MB-231 = test: Anticancer activity against human MDA-MB-231 cells after 48 hrs by SRB assay; conditions: MDA-MB-231, 48 h; for CC50: read-out: LC50 (the source's name); how it was run: as §1
LOX IMVI = test: Anticancer activity against human LOXIMVI cells after 48 hrs by SRB assay; conditions: for CC50: read-out: LC50 (the source's name); how it was run: as §1
SW-620 = test: Anticancer activity against human SW620 cells after 48 hrs by SRB assay; conditions: SW-620, 48 h; for CC50: read-out: LC50 (the source's name); how it was run: as §2
OVCAR-4 = test: Anticancer activity against human OVCAR4 cells after 48 hrs by SRB assay; conditions: OVCAR-4, 48 h; for CC50: read-out: LC50 (the source's name)
HT-29 = test: Anticancer activity against human HT-29 cells after 48 hrs by SRB assay; conditions: HT-29, 48 h; for CC50: read-out: LC50 (the source's name); how it was run: as §1
NCI/ADR-RES = test: Anticancer activity against human NCI/ADR-RES cells after 48 hrs by SRB assay; conditions: for CC50: read-out: LC50 (the source's name)
ACHN = test: Anticancer activity against human ACHN cells after 48 hrs by SRB assay; conditions: for CC50: read-out: LC50 (the source's name); how it was run: as §1

## O=C(NCCNc1nccc(-c2c(-c3cccc(O)c3)nc3sccn23)n1)c1ccccc1
M14
  GI50: 434 nM
  TGI: 12.3 µM
  CC50: 37.3 µM
SK-MEL-28
  GI50: 336 nM
  TGI: 99.1 µM
  CC50: > 100 µM
SK-MEL-2
  GI50: 2940 nM
  TGI: 12.9 µM
  CC50: 48.8 µM
CAKI-1
  GI50: 5.92 µM
  TGI: 29.6 µM
  CC50: > 100 µM
SF-539
  GI50: 11.3 µM
  TGI: 36.8 µM
  CC50: > 100 µM
SK-MEL-5
  GI50: 4.15 µM
  TGI: 17.5 µM
  CC50: 43.4 µM
NCI-H460
  GI50: 10.4 µM
  TGI: 27.5 µM
MDA-MB-468
  GI50: 3.6 µM
  TGI: 28.7 µM
  CC50: > 100 µM
Malme-3M
  GI50: 205 nM
  CC50: > 100 µM
HOP-92
  GI50: 2220 nM
  TGI: 33.2 µM
  CC50: > 100 µM
MDA-MB-435
  GI50: 578 nM
  TGI: 12.8 µM
  CC50: 71.3 µM
COLO 205
  GI50: 3.99 µM
  TGI: 23.8 µM
  CC50: > 100 µM
U-251
  GI50: 17.9 µM
  TGI: > 100 µM
  CC50: > 100 µM
HCT-15
  GI50: 18.8 µM
  TGI: 62.2 µM
  CC50: > 100 µM
UACC-62
  GI50: 211 nM
  TGI: 1.37 µM
  CC50: 25.2 µM
RXF 393
  GI50: 4140 nM
  TGI: 22.2 µM
  CC50: 98.1 µM
NCI-H522
  GI50: 5.76 µM
  TGI: 25.5 µM
  CC50: 93.9 µM
OVCAR-5
  GI50: 18.3 µM
  TGI: 61.8 µM
  CC50: > 100 µM
HOP-62
  GI50: 23.5 µM
  TGI: 94.2 µM
K562
  GI50: 9.11 µM
  TGI: > 100 µM
  CC50: > 100 µM
MCF7
  GI50: 3.24 µM
  TGI: 14.9 µM
  CC50: 46.5 µM
SF-268
  GI50: 15.5 µM
  TGI: 87 µM
  CC50: > 100 µM
MDA-MB-231
  GI50: 7.05 µM
  TGI: 31.5 µM
  CC50: > 100 µM
LOX IMVI
  GI50: 3.22 µM
  TGI: 17.8 µM
  CC50: 80.2 µM
SW-620
  GI50: 18 µM
  TGI: 79.4 µM
  CC50: > 100 µM
OVCAR-4
  GI50: 13.9 µM
  TGI: 84.6 µM
  CC50: > 100 µM
HT-29
  GI50: 6.79 µM
  TGI: 38.3 µM
  CC50: > 100 µM
NCI/ADR-RES
  GI50: 34.8 µM
  TGI: > 100 µM
  CC50: > 100 µM
ACHN
  GI50: 6.43 µM
  TGI: 34.9 µM
  CC50: > 100 µM

## COc1cccc(-c2nc3sccn3c2-c2ccnc(NCCNC(=O)Nc3cccc(C(F)(F)F)c3)n2)c1
M14
  GI50: 2960 nM
  TGI: 8.48 µM
  CC50: 29.2 µM
SK-MEL-28
  GI50: 5360 nM
  TGI: 26.2 µM
  CC50: > 100 µM
SK-MEL-2
  GI50: 2030 nM
  TGI: 4.46 µM
  CC50: 9.78 µM
CAKI-1
  GI50: 3.5 µM
  TGI: 10.3 µM
  CC50: > 100 µM
SF-539
  GI50: 3.83 µM
  TGI: 17.1 µM
  CC50: 56.5 µM
SK-MEL-5
  GI50: 4.27 µM
  TGI: 15.9 µM
  CC50: 40.6 µM
NCI-H460
  GI50: 2.94 µM
  LC50: > 100 µM
  TGI: 14.4 µM
MDA-MB-468
  GI50: 2.63 µM
  TGI: 10.4 µM
  CC50: > 100 µM
Malme-3M
  GI50: 3860 nM
  TGI: 26.8 µM
  CC50: > 100 µM
HOP-92
  GI50: 853 nM
  TGI: 9.47 µM
  CC50: > 100 µM
MDA-MB-435
  GI50: 2950 nM
  TGI: 12.3 µM
  CC50: > 100 µM
COLO 205
  GI50: 5.37 µM
  TGI: 19.2 µM
  CC50: 58 µM
U-251
  GI50: 3.95 µM
  TGI: 19.8 µM
  CC50: > 100 µM
HCT-15
  GI50: 3.05 µM
  TGI: 16.4 µM
  CC50: > 100 µM
UACC-62
  GI50: 2550 nM
  TGI: 7.48 µM
  CC50: 27.7 µM
RXF 393
  GI50: 1770 nM
  TGI: 3.65 µM
  CC50: 7.49 µM
NCI-H522
  GI50: 2.67 µM
  TGI: 8.51 µM
  CC50: 86.5 µM
OVCAR-5
  GI50: 6.37 µM
  TGI: 52.2 µM
  CC50: > 100 µM
HOP-62
  GI50: 6.71 µM
  LC50 (concentration killing 50% of starting cells): > 100 µM
  TGI: 42.4 µM
K562
  GI50: 3.48 µM
  TGI: > 100 µM
  CC50: > 100 µM
MCF7
  GI50: 3.12 µM
  TGI: 13.3 µM
  CC50: > 100 µM
SF-268
  GI50: 4.59 µM
  TGI: 43.4 µM
  CC50: > 100 µM
MDA-MB-231
  GI50: 3.47 µM
  TGI: 12 µM
  CC50: > 100 µM
LOX IMVI
  GI50: 4.11 µM
  TGI: > 100 µM
  CC50: > 100 µM
SW-620
  GI50: 4.47 µM
  TGI: 91.5 µM
  CC50: > 100 µM
OVCAR-4
  GI50: 3.78 µM
  TGI: 34.1 µM
  CC50: > 100 µM
HT-29
  GI50: 3.33 µM
  TGI: 14 µM
  CC50: > 100 µM
NCI/ADR-RES
  GI50: 3.45 µM
  TGI: > 100 µM
  CC50: > 100 µM
ACHN
  GI50: 3.17 µM
  TGI: 19.1 µM
  CC50: > 100 µM

— ChEMBL document CHEMBL1914423, “New imidazo[2,1-b]thiazole derivatives: synthesis, in vitro anticancer evaluation, and in silico studies” (Eur J Med Chem, 2011)
